ChEMBL document CHEMBL1140339, “Spiro and dispiro-1,2,4-trioxolanes as antimalarial peroxides: charting a workable structure-activity relationship using simple prototypes” (J Med Chem, 2005)
≈ marks a conversion by molar mass, not a printed value.

How the values were obtained:
Mus musculus [1] = assay: Survival of mice to 30-day postinfection with Plasmodium berghei upon 10 mg/kg peroral dose was determined; format: functional; settings: route oral
Procedure, shortened: (§1)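 P. berghei-infected MORO mice, groups of three, treated 1 day postinfection with a single dose (100 or 10 mg/kg, po or sc) dissolved or suspended in 3% ethanol/7% Tween-80. Activity is percent reduction in parasitemia on day 3 postinfection versus untreated controls. Survival time is compared with an untreated control group. Individual measurements generally differed by less than 10%.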

Plasmodium falciparum [2] = assay: In vitro inhibition of chloroquine-sensitive Plasmodium falciparum NF54; format: functional, organism-based
Plasmodium falciparum [3] = assay: In vitro inhibition of chloroquine-resistant Plasmodium falciparum K1; format: functional, organism-based
Mus musculus [4] = assay: Antimalarial activity (10 mg/kg, subcutaneously) given 1 day post infection of mice (Mus musculus) with Plasmodium berghei is its ability to reduce parasitemia on day 3 post infection; format: functional; procedure, shortened: as §1
Mus musculus [5] = assay: Survival of mice to 30-day postinfection with Plasmodium berghei upon 10 mg/kg upon subcutaneous dose was determined; format: functional; procedure, shortened: as §1
Mus musculus [6] = assay: Antimalarial activity (10 mg/kg, peroral) given 1 day post infection of mice (Mus musculus) with Plasmodium berghei is its ability to reduce parasitaemia on day 3 post infection; format: functional; procedure, shortened: as §1
Mus musculus [7] = assay: Survival of mice to 30-day postinfection with Plasmodium berghei upon 100 mg/kg peroral dose was determined; format: functional; settings: route oral; procedure, shortened: as §1
Mus musculus [8] = assay: Survival of mice to 30-day postinfection with Plasmodium berghei upon 100 mg/kg upon subcutaneous dose was determined; format: functional; procedure, shortened: as §1
Mus musculus [9] = assay: Antimalarial activity (100 mg/kg, peroral) given 1 day post infection of mice (Mus musculus) with Plasmodium berghei is its ability to reduce parasitaemia on day 3 post infection; format: functional; procedure, shortened: as §1
Mus musculus [10] = assay: Antimalarial activity (100 mg/kg, subcutaneously) given 1 day post infection of mice (Mus musculus) with Plasmodium berghei is its ability to reduce parasitemia on day 3 post infection; format: functional; procedure, shortened: as §1
Mus musculus [11] = assay: Effective dose required to reduce the parasitemia in mice when compound administered with SSV after 3 day postinfection; format: functional
[12] = Plasma half life period after intravenous administration ( 10 mg/kg ); settings: rat
[13] = Plasma clearance after intravenous administration of 10 mg/kg; settings: rat
[14] = Volume distribution after intravenous administration of 10 mg/kg; settings: rat, in vivo
[15] = Oral bioavailability (dose 50 mg/kg); settings: rat, in vivo
Mus musculus [16] = assay: Effective dose required to reduce the parasitemia in mice when compound administered with Tween-80 after 3 day postinfection; format: functional
Mus musculus [17] = species on record: Mus musculus; assay: Effective dose required to reduce the parasitemia in mice by suppressive test after 4 day postinfection; format: functional
Procedure, shortened: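 Peters 4-day suppressive test in P. berghei-infected mice with multiple daily oral doses. ED50/ED90 are given in (mg/kg)/day.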

Mus musculus [18] = assay: Survival of mice to 30-day postinfection with Plasmodium berghei upon 10 mg/kg upon peroral dose was determined; format: functional; settings: route oral; procedure, shortened: as §1

Row | SMILES | Survival (Mus musculus [1]) | IC50 (Plasmodium falciparum [2]) | IC50 (Plasmodium falciparum [3]) | Reduction (Mus musculus [4]) | Survival (Mus musculus [5]) | Reduction (Mus musculus [6]) | Survival (Mus musculus [8]) | other results
1 | c1ccc(C2CCC3(CC2)OOC2(O3)C3CCCC2CCC3)cc1 (stereo not drawn) | 5 days | > 0.1 µg/mL | > 0.1 µg/mL | 0% | 5 days | 0% | – | –
2 | O=C1CCC2(CC1)OOC1(CCCCC1)O2 | – | 0.039 µg/mL (≈ 0.172 µM) | 0.015 µg/mL (≈ 0.0663 µM) | – | – | – | 5 days | Survival (Mus musculus [7]): 5 days; Reduction (Mus musculus [9]): 0%; Reduction (Mus musculus [10]): 0%
3 | CC(C)C1CCC2(CC1)OOC1(O2)C2CC3CC(C2)CC1C3 (stereo not drawn) | 7.3 days | 0.002 µg/mL (≈ 0.00653 µM) | 0.0014 µg/mL (≈ 0.00457 µM) | 9.89% | 9 days | 99% | – | –
4 | CC1(C)CCC2(CC1)OOC1(O2)C2CC3CC(C2)CC1C3 (stereo not drawn) | 6.7 days | 0.0035 µg/mL (≈ 0.012 µM) | 0.0023 µg/mL (≈ 0.00787 µM) | – | 11.7 days | 80% | – | –
5 | CCN(CC)CCCC(C)Nc1ccnc2cc(Cl)ccc12 (stereo not drawn) [CHLOROQUINE] | – | – | – | – | – | – | – | ED50 (Mus musculus [11]): 1.9 (mg/kg)/day; ED90 (Mus musculus [11]): 4.2 (mg/kg)/day
6 | C1CC2(CCO1)OOC1(O2)C2CC3CC(C2)CC1C3 (stereo not drawn) | 6 days | – | – | 99.6% | – | 35% | 7.7 days | –
7 | C1CCC2(CC1)COC1(O2)C2CC3CC(C2)CC1C3 (stereo not drawn) | – | > 1 µg/mL | > 1 µg/mL | – | – | – | 5.6 days | Survival (Mus musculus [7]): 5.6 days; Reduction (Mus musculus [9]): 0%; Reduction (Mus musculus [10]): 0%
8 | CC1(C)COC2(CCC3(CC2)OOC2(CC(C)(C)CC(C)(C)C2)O3)OC1 | 5.7 days | – | – | 0% | 5.7 days | 0% | – | –
9 | C[C@@H]1CC[C@H]2[C@@H](C)C(=O)O[C@@H]3O[C@@]4(C)CC[C@@H]1[C@]32OO4 [ARTEMISININ] | – | – | 0.0016 µg/mL (≈ 0.00567 µM) | – | – | – | 14 days | Reduction (Mus musculus [9]): 98%; Reduction (Mus musculus [10]): >99.99%
10 | Fc1ccc(C2(c3ccc(F)cc3)OOC3(CCC(c4ccccc4)CC3)O2)cc1 (stereo not drawn) | 5.3 days | – | – | 0% | 5.7 days | 0% | – | –
11 | c1ccc(C2(c3ccccc3)OOC3(O2)C2CC4CC(C2)CC3C4)cc1 (stereo not drawn) | 6 days | 0.0026 µg/mL (≈ 0.00746 µM) | 0.0023 µg/mL (≈ 0.0066 µM) | 92% | 7 days | 68% | – | –
12 | CC(C)(C)C1CCC2(CC1)OOC1(O2)C2CC3CC(C2)CC1C3 (stereo not drawn) | 5 days | 0.084 µg/mL (≈ 0.262 µM) | 0.063 µg/mL (≈ 0.197 µM) | 0% | 5.3 days | 0% | – | –
13 | c1ccc(C2(c3ccccc3)CCC3(CC2)OOC2(O3)C3CC4CC(C3)CC2C4)cc1 (stereo not drawn) | 5.3 days | 0.06 µg/mL (≈ 0.144 µM) | 0.042 µg/mL (≈ 0.101 µM) | 0% | 5.7 days | 0% | – | –
14 | CCOC(=O)N1CCC2(CC1)OOC1(O2)C2CC3CC(C2)CC1C3 (stereo not drawn) | 7.7 days | 0.00057 µg/mL (≈ 0.00169 µM) | 0.00029 µg/mL (≈ 0.000859 µM) | 99.9% | 8.9 days | 99.5% | – | half-life [12]: 344 min; clearance [13]: 47 mL/min/kg; Vd [14]: 23 L/kg; bioavailability [15]: 1.5%; ED90 (Mus musculus [16]): 5.5 (mg/kg)/day; ED90 (Mus musculus [17]): 2 (mg/kg)/day
15 | CC1(C)COC2(CCC3(CC2)OOC2(O3)C3CCCC2CCC3)OC1 (stereo not drawn) | 5 days | 0.049 µg/mL (≈ 0.139 µM) | 0.041 µg/mL (≈ 0.116 µM) | 6% | 5.3 days | 1% | – | –
16 | CCCC1CCC2(CC1)OOC1(O2)C2CC3CC(C2)CC1C3 (stereo not drawn) | 8.4 days | 0.0021 µg/mL (≈ 0.00685 µM) | 0.0011 µg/mL (≈ 0.00359 µM) | – | 16.5 days | – | – | –
17 | C[C@H]1[C@H](OC(=O)CCC(=O)O)O[C@@H]2O[C@@]3(C)CC[C@H]4[C@H](C)CC[C@@H]1[C@@]24OO3 [ARTESUNATE] | 6.8 days | – | – | 65% | 6.8 days | 65% | – | ED50 (Mus musculus [11]): 5.9 (mg/kg)/day; ED90 (Mus musculus [11]): 21 (mg/kg)/day; ED50 (Mus musculus [16]): 5 (mg/kg)/day; ED90 (Mus musculus [16]): 13 (mg/kg)/day; ED50 (Mus musculus [17]): 2.4 (mg/kg)/day; ED90 (Mus musculus [17]): 13 (mg/kg)/day
18 | C1CCCCCC2(CCCCC1)OOC1(O2)C2CC3CC(C2)CC1C3 (stereo not drawn) | 7.4 days | – | – | 90% | – | – | 7 days | –
19 | C1CCC2(CC1)OCC1(O2)C2CC3CC(C2)CC1C3 (stereo not drawn) | – | > 1 µg/mL | > 1 µg/mL | – | – | – | 5.6 days | Survival (Mus musculus [7]): 5.8 days; Reduction (Mus musculus [9]): 0%; Reduction (Mus musculus [10]): 0%
20 | C1C2CC3CC1CC(C2)C31OOC2(O1)C1CC3CC(C1)CC2C3 (stereo not drawn) | – | 0.779 µg/mL (≈ 2.46 µM) | 0.95 µg/mL (≈ 3 µM) | – | – | – | 5.3 days | Survival (Mus musculus [7]): 5.3 days; Reduction (Mus musculus [9]): 0%; Reduction (Mus musculus [10]): 0%
21 | CC(C)(C)C1CCC2(CC1)OOC1(CCC(c3ccccc3)CC1)O2 (stereo not drawn) | 0 days | 0.062 µg/mL (≈ 0.18 µM) | 0.077 µg/mL (≈ 0.224 µM) | – | – | – | – | –
22 | O=S1(=O)CCC2(CC1)OOC1(O2)C2CC3CC(C2)CC1C3 (stereo not drawn) | 7 days | – | – | 97% | 7.3 days | 77% | – | –
23 | OC1CCC2(CC1)OOC1(O2)C2CC3CC(C2)CC1C3 (stereo not drawn) | 6.7 days | – | – | 91% | 8.7 days | 79% | – | –
24 | C1CCC2(CC1)OOC1(CCCCC1)O2 | – | 0.504 µg/mL (≈ 2.37 µM) | 0.1 µg/mL (≈ 0.471 µM) | – | – | – | 5.3 days | Survival (Mus musculus [7]): 5.3 days; Reduction (Mus musculus [9]): 0%; Reduction (Mus musculus [10]): 0%
25 | CO[C@H]1O[C@@H]2O[C@@]3(C)CC[C@H]4[C@H](C)CC[C@@H]([C@H]1C)[C@@]24OO3 | – | – | – | 99.78% | – | 98% | 14.7 days | half-life [12]: 52 min; clearance [13]: 114 mL/min/kg; Vd [14]: 8 L/kg; Survival (Mus musculus [7]): 14.7 days; bioavailability [15]: 1.4%; ED50 (Mus musculus [11]): 2.7 (mg/kg)/day; ED90 (Mus musculus [11]): 6.2 (mg/kg)/day; Reduction (Mus musculus [9]): 99.95%; Reduction (Mus musculus [10]): >99.99%; ED50 (Mus musculus [16]): 2 (mg/kg)/day; ED90 (Mus musculus [16]): 4.3 (mg/kg)/day; ED50 (Mus musculus [17]): 3.1 (mg/kg)/day
26 | c1ccc(CC2(Cc3ccccc3)OOC3(O2)C2CC4CC(C2)CC3C4)cc1 (stereo not drawn) | 6.7 days | 0.003 µg/mL (≈ 0.00797 µM) | 0.0031 µg/mL (≈ 0.00823 µM) | 99.7% | 8 days | 88% | – | –
27 | C1CCC2(CC1)OOC1(O2)C2CC3CC(C2)CC1C3 (stereo not drawn) | – | – | – | >99.99% | – | 94% | 28 days | Survival (Mus musculus [18]): 7.2 days; Survival (Mus musculus [7]): 14.3 days; Reduction (Mus musculus [9]): >99.99%; Reduction (Mus musculus [10]): >99.99%
28 | CC1(C)CC(C)(C)CC2(C1)OOC1(O2)C2CC3CC(C2)CC1C3 (stereo not drawn) | 7 days | 0.005 µg/mL (≈ 0.0156 µM) | 0.0031 µg/mL (≈ 0.00967 µM) | 99.9% | 97 days | 88% | – | –
